How the values were obtained:
[1] = (§1) Cytotoxicity on normal human lymphocytes(HL) (O.D.=0.114+/-0.01); format: functional; conditions: read-out: TC50 (the source's name)
[2] = molecular target: Human immunodeficiency virus type 1 reverse transcriptase (Human immunodeficiency virus 1, UniProt Q72547, Y188L); experiment: Inhibition of HIV-1 Mutant HIV-1 RT enzymes containing the single amino acid substitution Y188L
C8166 [3] = experiment: (§2) Selectivity index was determined in C8166 cells; format: functional, Homo sapiens
Summary of the method: (§3)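 C8166 CD4+ T-cell line (HTLV-I genome, only tat expressed) acutely infected with lymphocytotropic HIV-1 IIIB. […] Read-out is HIV-p24 antigen in supernatants. AZT positive control was run at the same time. SI = IC50/EC50.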

[4] = molecular target: Human immunodeficiency virus type 1 reverse transcriptase (Human immunodeficiency virus 1, UniProt Q72547, Y181I); experiment: Inhibition of HIV-1 Mutant HIV-1 RT enzymes containing the single amino acid substitution Y181I
Mus musculus [5] = species on record: Mus musculus; experiment: Cytotoxicity on NSO murine cell line (O.D.=0.125+/-0.015); format: functional; conditions: read-out: TC50 (the source's name)
[6] = system: Human immunodeficiency virus 1; experiment: Concentration which produces a 50% survival of HIV-1 infected cells relative to uninfected control C8166 cells; format: functional, organism-based; conditions: Human immunodeficiency virus 1, C8166
[7] = molecular target: Human immunodeficiency virus type 1 reverse transcriptase (Human immunodeficiency virus 1, UniProt Q72547, K103N); experiment: Inhibition of HIV-1 Mutant HIV-1 RT enzymes containing the single amino acid substitution K103N
C8166 [8] = experiment: (§4) Concentration which results in 50% survival of uninfected untreated control C8166 cells (cytotoxicity of the compound); format: functional, cell-based; conditions: Homo sapiens
Summary of the method: (§5)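 Toxicity in uninfected C8166 cells by MTT reduction to formazan, read spectrophotometrically.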

Daudi [9] = experiment: Cytotoxicity on Daudi Human(DH) cell line (O.D.=0.129+/-0.018); format: functional; conditions: read-out: TC50 (the source's name)
[10] = molecular target: T1, Human immunodeficiency virus type 1 reverse transcriptase (Human immunodeficiency virus 1, UniProt Q72547); experiment: Inhibition of HIV-1 Mutant HIV-1 RT enzymes containing the single amino acid substitution […]
[11] = molecular target: Human immunodeficiency virus type 1 reverse transcriptase (Human immunodeficiency virus 1, UniProt Q72547, V106A); experiment: Inhibition of HIV-1 Mutant HIV-1 RT enzymes containing the single amino acid substitution V106A
NIH3T3 [12] = experiment: Cytotoxicity on 3T3 fibroblasts (3T3F) murine cell line (O.D.=0.131+/-0.014); format: functional; conditions: Mus musculus, read-out: TC50 (the source's name)
CEM-SS [13] = experiment: Concentration which produces a 50% survival of HIV-1 infected cells relative to uninfected control CEM-SS cells (in vitro anti-HIV activity); format: functional, cell-based; conditions: Homo sapiens
Summary of the method: (§6)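 CEM-SS T4 lymphocytes infected with wild-type HIV-1. Protection from virus-induced cell death is scored against an AZT-treated positive control run under identical conditions. […] SI = IC50/EC50.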

[14] = as §2; format: functional; summary of the method: as §3
CEM-SS [15] = experiment: (§7) Concentration which results in 50% survival of uninfected untreated control CEM-SS cells (cytotoxicity of the compound); format: functional, cell-based; conditions: Homo sapiens, read-out: IC50 (the source's name)
[16] = Selectivity index was determined in CEM-SS cells; format: functional; summary of the method: as §6
[17] = as §1; conditions: read-out: TC50 (the source's name)
[18] = molecular target: T1, Human immunodeficiency virus type 1 reverse transcriptase; experiment: Inhibition of HIV-1 wild-type RT
[19] = (§8) cytotoxicity on normal human lymphocytes(HL) (O.D.=0.114+/-0.01); conditions: read-out: TC50 (the source's name)
[20] = system: Human immunodeficiency virus 1; experiment: Inhibition of HIV-1-p24 antigen production in monocyte-macrophages (in vitro anti-HIV-1 activity); format: functional, organism-based
Summary of the method: (§9)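 Macrophages from adherent PBMC (10^6/mL, RPMI-1640 with 20% heat-inactivated FCS), 10^5 per well, >95% pure, infected with monocytotropic HTLV-III Ba-L. Antiviral activity read 14 days after infection. […] SI = IC50/EC50. AZT control run in parallel.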

[21] = Selectivity index between IC50 of HIV-1-p24 and EC50 of HIV-1-p24 (IC50/EC50); format: functional; summary of the method: as §9
[22] = Selectivity index (IC50/EC50) was determined in CEM-SS cells; format: functional
Summary of the method: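 CEM-SS (T4 lymphocyte) cells infected with wild-type HIV-1 were scored for protection from virus-induced cell death. […] SI = IC50/EC50. An AZT-treated positive control was run in parallel under identical conditions.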

Mus musculus [23] = species on record: Mus musculus; experiment: cytotoxicity on NSO murine cell line (O.D.=0.125+/-0.015); format: functional; conditions: read-out: TC50 (the source's name)
C8166 [24] = experiment: Synergistic antiviral activity with AZT (DDI), against HIV-IIIB in C8166 cells; format: functional, cell-based; conditions: Homo sapiens
Summary of the method: (§10)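 C8166 cells infected with HIV-IIIB and treated with compound combined with AZT (or DDI). Combination index calculated by the Chou-Talalay multiple drug effect analysis under both mutually exclusive and mutually nonexclusive assumptions.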

[25] = Selectivity index (IC50/EC50) was determined in C8166 cells; format: functional
CEM-SS [26] = experiment: as §7; format: cell-based; conditions: Homo sapiens
C8166 [27] = experiment: Synergistic antiviral activity of AZT (DDI) with the compound, against HIV-IIIB in C8166 cells; format: functional, cell-based; conditions: Homo sapiens; summary of the method: as §10
Daudi [28] = experiment: cytotoxicity on Daudi Human(DH) cell line (O.D.=0.129+/-0.018); format: functional; conditions: read-out: TC50 (the source's name)
NIH3T3 [29] = experiment: (§11) cytotoxicity on 3T3 fibroblasts (3T3F) murine cell line (O.D.=0.131+/-0.014); format: functional; conditions: Mus musculus, read-out: TC50 (the source's name)
C8166 [30] = experiment: Antiviral activity alone against HIV-IIIB in C8166 cells; format: functional, cell-based; conditions: Homo sapiens; summary of the method: as §3
[31] = system: Human immunodeficiency virus 1; experiment: Inhibition of HIV-1-p24 antigen production in monocyte-macrophages (cytotoxicity of the compound); format: organism-based; summary of the method: as §9
[32] = as §8; format: functional; conditions: read-out: TC50 (the source's name)
Murine cell line = experiment: as §11; format: functional; conditions: Mus musculus, read-out: TC50 (the source's name)
[33] = Selectivity index was (IC50/EC50) determined in C8166 cells; format: functional
[34] = Cytotoxicity against normal human lymphocytes(HL) (O.D.=0.114+/-0.01); conditions: read-out: TC50 (the source's name)
C8166 [35] = experiment: as §4; format: cell-based; conditions: Homo sapiens; summary of the method: as §5
Daudi [36] = experiment: Cytotoxicity against Daudi Human(DH) cell line (O.D.=0.129+/-0.018); format: functional; conditions: read-out: TC50 (the source's name)
NIH3T3 [37] = experiment: Cytotoxicity against 3T3 fibroblasts (3T3F) murine cell line (O.D.=0.131+/-0.014); format: functional; conditions: Mus musculus, read-out: TC50 (the source's name)
Mus musculus [38] = species on record: Mus musculus; experiment: Cytotoxicity against NSO murine cell line (O.D.=0.125+/-0.015); format: functional; conditions: read-out: TC50 (the source's name)

Structure (SMILES) | CC50 [1] [µM] | Ki [2] [µM] | Ki [4] [µM] | CC50 (Mus musculus [5]) [µM] | EC50 [6] [µM] | Ki [7] [µM] | IC50 (C8166 [8]) [µM] | CC50 (Daudi [9]) [µM] | Ki [10] [µM] | Ki [11] [µM] | CC50 (NIH3T3 [12]) [µM] | EC50 (CEM-SS [13]) [µM] | CC50 (CEM-SS [15]) [µM] | Ki [18] [µM] | SI [22] | CC50 (Mus musculus [23]) [µM] | SI [25] | CC50 (Daudi [28]) [µM] | other results
S=C(NCCOc1nc2cc(Cl)ccc2n2cccc12)Nc1ccc(Br)cn1 | > 1000 | 0.1 | 0.09 | > 1000 | 0.025 | 0.21 | 93 | > 1000 | 0.12 | 0.12 | > 1000 |  |  |  |  |  |  |  | SI (C8166 [3]): 3720
O=c1c2cccn2c2c(F)cccc2n1CCNC(=S)Nc1ccc(Br)cn1 |  | 0.2 | 0.9 | 520 | 0.2 | 0.4 | 21 | 510 | 0.8 | 0.06 | 500 | 0.0019 | > 2 | 0.04 |  |  |  |  | SI [14]: 105; SI [16]: >110; CC50 [17]: 510 µM
O=c1c2cccn2c2ccc(F)cc2n1CC/N=C(\S)Nc1ccc(Br)cn1 |  | 1.2 | 1 |  | 0.032 | 0.65 | 15 |  | 0.7 | 0.04 |  | 0.063 |  | 0.029 | >3170 | 20 | 468 | 19 | CC50 [19]: 20 µM; EC50 [20]: 0.004 µM; SI [21]: 12200; EC50 (C8166 [24]): 0.057 µM; IC50 (CEM-SS [26]): > 200 µM; EC50 (C8166 [27]): 0.085 µM; CC50 (NIH3T3 [29]): 20 µM; EC50 (C8166 [30]): 0.066 µM; IC50 [31]: 49 µM
O=c1c2cccn2c2ccc(Cl)cc2n1CCNC(=S)Nc1ccc(Br)cn1 |  | 0.9 | 0.24 |  | 0.061 | 0.15 | 7 |  | 0.16 | 0.02 |  | 0.0018 | > 2 | 0.02 | >1080 | 970 | 123 | 960 | CC50 [32]: 970 µM; CC50 (Murine cell line): 980 µM
Fc1cccc2c1nc(OCCNC(=S)Nc1ccc(Br)cn1)c1cccn12 | > 1000 | 0.7 | 0.3 | > 1000 | 0.02 | 0.35 | 125 | > 1000 | 0.15 | 0.029 | > 1000 | 0.0029 | > 2 | 0.058 | >690 |  |  |  | SI [33]: 6250
O=c1c2cccn2c2ccccc2n1CCNC(=S)Nc1ccc(Br)cn1 |  | 2.5 | 4 |  | 0.38 | 0.1 |  |  | 0.105 | 0.112 |  |  |  | 0.058 |  |  |  |  | CC50 [34]: 800 µM; IC50 (C8166 [35]): 17 µM; CC50 (Daudi [36]): 800 µM; CC50 (NIH3T3 [37]): 800 µM; CC50 (Mus musculus [38]): 800 µM

Reference: ChEMBL document CHEMBL1134834, “Quinoxalinylethylpyridylthioureas (QXPTs) as potent non-nucleoside HIV-1 reverse transcriptase (RT) inhibitors. Further SAR studies and identification of a novel orally bioavailable hydrazine-based antiviral agent” (J Med Chem, 2001)
